# Sampled rows, rich in hits. Any-hit rate of the full collection: about 6.4%.
# PostGolgi yeast: growth inhibition of a yeast mutant, post-Golgi transport screen. post-Golgi transport phenotypic cell assay. inhibition, % at 10 µM. hit rate 0.9% among 98,000;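 further: yeast cells grown in 1536-well plates; yeast grown about 18 h at 30C before absorbance read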
# EphB4 ephrin blk: antagonists of human EphB4-ephrin-B2 interaction; P54760; EphB4 LBD / TNYL-RAW-Alexa532 peptide, fluorescence polarization; inhibition, % at 7 µM; hit rate 0.15% among 97,000;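 active means inhibition above the screen-wide mean inhibition plus 3 SD, cut at about 15% in these data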;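 further: 0% = DMSO wells and 100% = excess unlabeled TNYL-RAW peptide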
# PLK1 PBD inh: inhibitors of human Plk1 polo box domain binding; hit rate 0.13% among 97,000; P53350; Plk1 PBD phosphopeptide binding, fluorescence polarization; inhibition, %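 (tested at about 20 µM)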; in the data active means inhibition above about 34%, passing the limit was not always enough
# HIV Rev-RRE inh: inhibitors of HIV-1 Rev-RRE RNA interaction; P05866; Rev peptide-RRE RNA binding, FRET; inhibition, % at 8 µM; hit rate 0.79% among 97,000; AID 704;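 active means inhibition above the screen-wide mean plus 3 SD, cut at about 35% in these data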;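 further: 0% = median DMSO wells and 100% = median Neomycin B control wells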
# Target sequence (P05866 whole entry, looked up): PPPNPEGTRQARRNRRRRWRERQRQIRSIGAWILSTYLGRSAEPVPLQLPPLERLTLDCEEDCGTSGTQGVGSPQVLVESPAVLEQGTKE
#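 Assay system: Labelled RRE RNA duplex and labelled Rev peptide | Times: 5 min preincubation and 15 min binding, 25 °C | Detection: FRET, ex 480 nm, em 540 and 671 nm | Evaluation: % inhibition of FRET ratio versus controls | Benchmarks: DMSO wells as 0% and neomycin B wells as 100% inhibition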
# PLK1 kinase inh: blocks human PLK1 kinase activity; recombinant PLK1 kinase, TR-FRET peptide phosphorylation; inhibition, % at 10 µM; hit rate 0.53% among 97,000; AID 619;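 active means inhibition of 50% or more in the single-concentration screen; inactive means inhibition below 50%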;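 further: 0% = DMSO max control and 100% = H-89 dihydrochloride min control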
# PostGolgi ctrl: growth of the yeast control strain, post-Golgi counter-screen; efflux-deficient yeast background strain, growth absorbance A615, 16 h; inhibition, % at 10 µM; hit rate 5% among 98,000; AID 738
# * = called active by the depositor; · = not tested or not shown; [ ] = remark or other dose. Unless noted, no stated cut-off is given here; in the data, active means inhibition above about 30%; inactive means the rest.
SMILES,PostGolgi yeast,EphB4 ephrin blk,PLK1 PBD inh,HIV Rev-RRE inh,PLK1 kinase inh,PostGolgi ctrl
O=C(CN(Cc1ccccc1)C(=O)c1cc2c(s1)CCC2)NCc1cccs1,1,8,8,7,-5,35*
CCc1cc2c(=O)c(-c3nc4ccccc4n3C)c(C)oc2c(CN2CCN(CCO)CC2)c1O,52*,3,10,4,-1,-1
COc1cccc(NC(=O)c2ccccc2-c2nc(-c3cccc(C)c3)no2)c1,-3,7,3,19,-5,34*
Cc1sc2nc(C(C)C)nc(SCC(=O)N3CCN(C(=O)c4ccco4)CC3)c2c1C,2,0,-25,4,-5,41*
O=C(c1ccccc1)c1sc(N2CCCCCC2)nc1-c1ccccc1,-5,-4,-7,5,0,33*
CCCCOc1ccc(/C=N/NC(=O)c2csc(C)c2C)cc1,-2,0,-3,12,-7,35*
COc1cc(/C=C(\C#N)c2nc3c(s2)CCCC3)ccc1O,5,0,-243,72*,1,56*
CC1(C)Cc2c(C#N)c(N3CCCC3)nc(-c3ccco3)c2CO1,0,0,-21,11,51*,22
Cc1ccc(-c2n[nH]c3c2CCC3)cc1,-4,5,6,0,10,14
O=C(CN(C(=O)c1ccccc1Cl)C1CCCCC1)Nc1ccc(Cl)c([N+](=O)[O-])c1,-3,5,-13,10,-4,36*
CN(Cc1ccccc1)C(=O)[C@H]1CCC(=O)N1Cc1ccco1,-1,4,-29,2,-5,-1
Cc1cc(C)c(C)c(OCC(=O)NCc2nc(-c3ccccc3)no2)c1,1,-12,7,15,-12,41*
O=C(/C=C/c1ccccc1)CC(O)(c1ccccc1)C(F)(F)F (centres undefined),6,-4,-19,13,-6,70*
COc1ccc(OC)c(C2C(C(C)=O)=C(O)C(=O)N2Cc2cccnc2)c1 (centres undefined),7,-3,-5,3,-13,-4
CCOc1ccccc1N1CCN(C(=O)c2cc3c(s2)CCC3)CC1,17,0,-18,3,1,40*
CN(C(=O)COC(=O)COc1ccccc1F)C1CCS(=O)(=O)C1 (centres undefined),3,-9,-5,-1,-14,5
CN(C(=O)Cn1c(=O)n(CCCCC(=O)NC2CCCC2)c(=O)c2ccccc21)C1CCCCC1,·,1,-24,1,-11,·
COc1ccc(-c2cc(C3CCN(c4ccc(C(C)=O)cc4[N+](=O)[O-])CC3)[nH]n2)cc1,21,6,-23,5,-14,37*
Cc1sc2ncnc(SCC(=O)N3CCN(C(=O)c4ccco4)CC3)c2c1C,1,·,·,·,·,13
Cc1cc(=O)[nH]c(SCC(=O)c2ccc(C(C)C)cc2)n1,7,-4,-2,0,-10,22
Cc1cccc(-c2nc(CS(=O)CC(=O)N3CCN(C)CC3)c(C)o2)c1 (centres undefined),3,-3,-4,7,57*,1
CS(=O)(=O)N1CCN(c2ccccc2F)CC1,7,-4,-7,6,-20,31*
COc1ccccc1CCNC(=O)c1ccoc1C,18,-3,0,0,-16,5
CCC(C)n1c(-c2cccs2)nc2nc3ccccc3nc21 (centres undefined),3,0,-30,12,-8,35*
CCc1sc(C(=O)NC2CCN(C)CC2)cc1Br,5,0,-12,2,-7,4
SMILES,PostGolgi yeast,EphB4 ephrin blk,PLK1 PBD inh,HIV Rev-RRE inh,PLK1 kinase inh,PostGolgi ctrl
Cc1cccc(C)c1NC(=O)C(NC=O)c1ccccc1Cl (centres undefined),7,7,-7,7,3,31*
COc1ccc(OC)c(CCNC(=O)CS(=O)(=O)Cc2nc(-c3ccccc3C)oc2C)c1,6,6,3,8,4,37*
COCCCN1C(=O)C(=O)/C(=C(/O)c2ccc(C)cc2)C1c1ccccc1 (centres undefined),4,1,-15,5,-6,-1
CCOc1ccc(-n2c(SCC(=O)NCc3ccco3)nnc2-c2c[nH]c3ccccc23)cc1,4,4,-7,3,-16,11
COc1ccc(Br)cc1C(=O)Nc1ccccc1-c1ccccc1,-6,-8,3,10,-7,26
O=C(NCc1ccccn1)C1C2C=CC(C2)C1C(=O)Nc1ccc(F)cc1 (centres undefined),·,-1,-4,8,-17,·
COc1cccc(C(=O)c2c[nH]c(C(=O)NCc3cccs3)c2)c1,1,-4,9,2,-12,0
